# In ChEMBL document CHEMBL4184153, “Optimization of a series of heterocycles as survival motor neuron gene transcription enhancers” (Bioorg Med Chem Lett, 2017):
# Active and inactive are the calls of the source. The calls are words filed in the database; no cut-off is given here.
# Columns and labels:
# [1] = Activation of SMN2 gene (unknown origin) transcription in HEK293 cells expressing SMN2-luc assessed as increase in SMN2 mRNA level after 24 hrs by luciferase reporter gene assay; assay type: cell-based; settings: HEK293, 24 h
# Procedure, shortened: (§1)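 Luciferase reporter read-out of SMN2 expression; compounds tested at various concentrations (0.1 – 50 μM) against 0.1% DMSO controls. Dose-response curves fitted to give EC50 and percent maximum increase in SMN2 expression; values mean ± S.E.M.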
# HEK293 [2] = assay: Activation of SMN2 gene (unknown origin) transcription in HEK293 cells expressing SMN2-luc assessed as increase in SMN2 mRNA level at 0.1 to 50 uM after 24 hrs by luciferase reporter gene assay relative to control; assay type: cell-based; procedure, shortened: as §1
# [3] = biological target: Survival motor neuron protein (Homo sapiens, UniProt Q16637); assay: Stabilization of human SMN protein expressed in HEK293 cells expressing SMN2 promoter after 24 hrs by luciferase reporter gene assay; assay type: cell-based
# [4] = Aqueous solubility of the compound at pH 7.4; assay type: physicochemical; settings: aqueous medium
# [5] = Half life in mouse microsomes; assay type: ADME, Microsome
# Homo sapiens [6] = organism: Homo sapiens; assay: Increase in SMN2 mRNA expression in SMA derived human fibroblasts assessed as increase in SMN protein aggregates (Gems)
# HEK293 [7] = assay: Activation of SMN2 gene (unknown origin) transcription in HEK293 cells expressing SMN2-luc assessed as increase in SMN2 mRNA level after 24 hrs by qRT-PCR analysis; assay type: cell-based
# Homo sapiens [8] = organism: Homo sapiens; assay: Increase in SMN2 mRNA expression in SMA derived human fibroblasts assessed as increase in SMN protein level
# HEK293 [9] = assay: Activation of SMN1 gene (unknown origin) transcription in HEK293 cells assessed as increase in SMN1 exon 7 transcript level after 24 hrs by qRT-PCR analysis; assay type: cell-based
# Mus musculus = assay: Increase in life span of SMNdelta7 SMA mouse model assessed as median survival days at 20 mg/kg, ip, administered once daily beginning at PND2 (reference value: 6 days)
# Sequence of Survival motor neuron protein (Q16637 whole entry): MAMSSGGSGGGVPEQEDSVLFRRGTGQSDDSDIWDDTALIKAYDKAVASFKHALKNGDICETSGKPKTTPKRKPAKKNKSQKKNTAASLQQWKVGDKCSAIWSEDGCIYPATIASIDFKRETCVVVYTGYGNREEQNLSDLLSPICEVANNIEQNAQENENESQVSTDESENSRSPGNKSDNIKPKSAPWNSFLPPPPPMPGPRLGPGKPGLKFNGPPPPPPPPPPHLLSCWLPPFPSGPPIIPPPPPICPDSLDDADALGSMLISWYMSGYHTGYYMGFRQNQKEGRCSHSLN
SMILES,EC50 [1] [µM],Emax (HEK293 [2]) [%],Activity (HEK293 [2]),other results
COc1cc(Cl)ccc1C1NC(=O)Nc2cc(OC)c(OC)c(OC)c21 (stereo not given),7.8,200,–,–
COc1cc2c(c(OC)c1OC)C(C)(c1cc(Cl)ccc1F)OCC(=O)N2 (stereo not given),–,–,inactive,–
COc1cc2c(c(OC)c1OC)C(c1cc(C#N)ccc1F)CC(=O)N2 (stereo not given),–,–,inactive,–
COc1cc2c(c(OC)c1OC)C(c1cc(Cl)ccc1F)OC(C)C(=O)N2 (mixture of isomers),2.6,125,–,–
COc1cc2c(c(OC)c1OC)C(c1ccc(Cl)cc1)NC(=O)N2 (stereo not given),6.6,150,–,–
CCCN1C(=O)Nc2cc(OC)c(OC)c(OC)c2C1c1cccc(Cl)c1 (stereo not given),5.2,100,–,–
COc1ccc(F)c(C2NC(=O)Nc3cc(OC)c(OC)c(OC)c32)c1 (stereo not given),–,–,inactive,–
COc1cc2c(c(OC)c1OC)C(c1ccc(F)c(F)c1)CC(=O)N2 (stereo not given),–,–,inactive,–
COc1cc2c(c(OC)c1OC)C(c1cc(F)ccc1F)NC(=O)N2 (stereo not given),17,100,–,–
CC(C)c1cc(C(=O)Nc2ccc(F)c(Cl)c2)no1,–,242,–,EC50 [3]: 1.8 µM
COc1cc2c(c(OC)c1OC)C(c1ccccc1Cl)NC(=O)N2 (stereo not given),–,–,inactive,–
COc1cc2c(c(OC)c1OC)C(c1cc(C)ccc1F)NC(=O)N2 (stereo not given),4.3,125,–,–
COc1cc2c(c(OC)c1OC)C(c1cc(Br)ccc1F)CC(=O)N2 (stereo not given),8.3,186,–,solubility [4]: < 1 µM
COc1cc2c(c(OC)c1OC)C(c1cccc(Cl)c1Cl)CC(=O)N2 (stereo not given),–,–,inactive,–
COc1cc2c(c(OC)c1OC)C(c1cc(Cl)ccc1F)OCC(=O)N2C (stereo not given),–,–,inactive,–
COc1ccccc1C1NC(=O)Nc2cc(OC)c(OC)c(OC)c21 (stereo not given),–,–,inactive,–
COc1ccc2c(c1OC)C(c1cc(Br)ccc1F)CC(=O)N2 (stereo not given),–,–,inactive,–
COc1cc2c(c(OC)c1OC)C(c1cc(Br)ccc1F)CC(=O)N2C (stereo not given),–,–,inactive,–
COc1cc2c(c(OC)c1OC)C(c1ccc(Cl)cc1F)NC(=O)N2 (stereo not given),6.3,150,–,–
COc1cc2[nH]c(=O)nc(-c3cc(Cl)ccc3F)c2c(OC)c1OC,–,–,inactive,–
COc1cc2c(c(OC)c1OC)C(c1cc(Cl)ccc1F)=NCC(=O)N2,8.4,125,–,–

SMILES,EC50 [1] [µM],Emax (HEK293 [2]) [%],Activity (HEK293 [2]),other results
COc1cc2c(c(OC)c1OC)C(c1cc(Cl)ccc1F)OCC(=O)N2 (stereo not given),5.9,150,–,half-life [5]: 3 min; solubility [4]: 58 µM
COc1cc2c(c(OC)c1OC)C(c1cc(Cl)ccc1F)OC(=O)N2 (stereo not given),–,125,–,–
COc1cc2c(c(OC)c1OC)C(c1ccc(F)cc1)NC(=O)N2 (stereo not given),14,150,–,–
COc1cc2c(c(OC)c1OC)C(c1ccc(Cl)c(Cl)c1)CC(=O)N2 (stereo not given),–,–,inactive,–
COc1ccc(C2NC(=O)Nc3cc(OC)c(OC)c(OC)c32)cc1 (stereo not given),–,–,inactive,–
COc1cc2c(c(OC)c1OC)C(c1cc(Cl)ccc1F)CC(=O)N2 (stereo not given),12,150,–,–
COc1cc2c(c(OC)c1OC)C(c1cc(Br)ccc1F)C(C)C(=O)N2 (mixture of isomers),–,–,inactive,–
COc1cc2c(c(OC)c1OC)C(c1cccc(Br)c1)CC(=O)N2 (stereo not given),–,–,inactive,–
COc1cc2c(c(OC)c1OC)C(c1cc(Cl)ccc1F)NC(=O)N2 (racemic),4.1,263,–,half-life [5]: 20 min; solubility [4]: 91 µM; fold change (FC) (Homo sapiens [6]): 2; Activity (HEK293 [7]): Active; fold change (FC) (Homo sapiens [8]): 2; Activity (HEK293 [9]): Active; median survival (Mus musculus): 15 days
COc1cc2c(c(OC)c1OC)C(c1ccc(Cl)cc1Cl)CC(=O)N2 (stereo not given),–,–,inactive,–
COc1cc2c(c(OC)c1OC)C(c1ccccc1F)CC(=O)N2 (stereo not given),–,–,inactive,–
COc1cc2c(c(OC)c1OC)C(c1cc([N+](=O)[O-])ccc1F)CC(=O)N2 (stereo not given),–,–,inactive,–
COc1cc2c(c(OC)c1OC)C(c1cc(C#N)ccc1F)NC(=O)N2 (stereo not given),–,–,inactive,–
COc1cc2c(c(OC)c1OC)C(c1cccc(F)c1)NC(=O)N2 (stereo not given),25,150,–,–
COc1cc2c(c(OC)c1OC)C(c1cc(C(N)=O)ccc1F)CC(=O)N2 (stereo not given),–,–,inactive,–
COc1cc2c(c(OC)c1OC)C(c1cc(F)ccc1F)CC(=O)N2 (stereo not given),–,–,inactive,–
COc1cc2c(c(OC)c1OC)C(c1ccccc1F)N(C)C(=O)N2 (stereo not given),6 to 10,100 to 180,–,–
COc1cc2c(c(OC)c1)C(c1cc(Br)ccc1F)CC(=O)N2 (stereo not given),–,–,inactive,–
COc1cc2c(c(OC)c1OC)C(c1cc(-c3ccccc3)ccc1F)NC(=O)N2 (stereo not given),–,–,inactive,–
COc1cccc(C2NC(=O)Nc3cc(OC)c(OC)c(OC)c32)c1 (stereo not given),18,100,–,–
COc1ccc(Cl)cc1C1NC(=O)Nc2cc(OC)c(OC)c(OC)c21 (stereo not given),3.6,225,–,–
